Results: ChEMBL document CHEMBL3044971, “Dialkoxybenzene and dialkoxyallylbenzene feeding and oviposition deterrents against the cabbage looper, Trichoplusia ni: potential insect behavior control agents” (J Agric Food Chem, 2010)

The compounds below were run on Trichoplusia ni (assay: Oviposition deterrent activity against adult female Trichoplusia ni (cabbage looper) moths introduced along with male moths into oviposition cage containing compound pretreated cabbage leaves assessed as eggs laying on the leaf disks at 0.25% after 48 hr). Conditions: not given.
Type: functional
In short: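 Choice test: one male and one female moth were caged with a control and a treated cabbage leaf (~100-110 cm²). Each side was sprayed with 0.5 mL MeOH or methanolic test solution at 0.25%. Values are mean ± SE, N = 35-40.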

SMILES	Activity
C=CCc1cc(OCCC(C)C)ccc1OCCC(C)C	20%
C=CCc1cc(OCCC)ccc1OCCC(C)C	20%
C=CCc1cc(OCCCC)ccc1OCCC(C)C	20%
C=CCc1cc(OCC)ccc1OCCC(C)C	20%
C=CCc1cc(OC)ccc1OCCC(C)C	20%
C=CCc1cc(OCCCC)ccc1OCCC	21%
C=CCc1cc(OCCC(C)C)ccc1OCCC	21%
C=CCc1cc(OCCC)ccc1OCCC	21%
C=CCc1cc(OCC)ccc1OCCC	21%
C=CCc1cc(OCCC(C)C)ccc1OC	37%
C=CCc1cc(OCCC)ccc1OC	37%
C=CCc1cc(OCCCC)ccc1OC	37%
C=CCc1cc(OC)ccc1OC	14%
C=CCc1cc(OCC)ccc1OC	37%
C=CCc1cccc(OCCCC)c1OCC	31%
C=CCc1cccc(OCCC(C)C)c1OCC	31%
C=CCc1cccc(OCCC)c1OCC	31%
C=CCc1cccc(OC)c1OCC	31%
C=CCc1cccc(OCC)c1OCC	31%

SMILES	Activity
C=CCc1cccc(OCCC)c1OC	32%
C=CCc1cccc(OCC)c1OC	32%
C=CCc1cccc(OC)c1OC	32%
C=CCc1cccc(OCCC(C)C)c1OC	32%
C=CCc1cccc(OCCCC)c1OC	32%
C=CCOc1ccccc1OCCCC [1-allyloxy-2-butoxybenzene]	35%
C=CCOc1ccccc1OCCC [1-allyloxy-2-propoxybenzene]	12%
C=CCOc1ccc(OC)cc1 [1-allyloxy-4-methoxybenzene]	13%
COc1cccc(OCCC(C)C)c1 [1-isopentyloxy-3-methoxybenzene]	30%
CCCCOc1ccccc1OCCC [1-propoxy-2-butoxybenzene]	37%
CCCOc1cccc(OCCC(C)C)c1 [3-PROPOXY-1-ISOPENTOXYBENZENE]	9%
CCCOc1ccc(OCC)cc1 [4-ETHOXY-1-PROPOXYBENZENE]	10%
C=CCOc1ccc(CC=C)cc1OC [ALLYLEUGENOL]	16%
CCN(CC)C(=O)c1cccc(C)c1 [DIETHYLTOLUAMIDE]	23%
C=CCc1ccc(OCC)c(OC)c1 [ETHYLEUGENOL]	18%
C=CCc1ccc(OCCC(C)C)c(OC)c1 [ISOPENTYLEUGENOL]	9%
C=CCc1ccc(OCCCC)c(OC)c1 [N-BUTYLEUGENOL]	34%
C=CCc1ccc(OCCC)c(OC)c1 [PROPYLEUGENOL]	29%

The compounds below were run on Trichoplusia ni. Conditions: in vivo, 24 h.

SMILES	mortality
C=CCc1cc(OCCC(C)C)ccc1OCCC(C)C	27%
C=CCc1cc(OCCC)ccc1OCCC(C)C	27%
C=CCc1cc(OCCCC)ccc1OCCC(C)C	27%
C=CCc1cc(OCC)ccc1OCCC(C)C	27%
C=CCc1cc(OC)ccc1OCCC(C)C	27%
C=CCc1cc(OCCCC)ccc1OCCC	17%
C=CCc1cc(OCCC(C)C)ccc1OCCC	17%
C=CCc1cc(OCCC)ccc1OCCC	17%
C=CCc1cc(OCC)ccc1OCCC	17%
C=CCc1cc(OCCC(C)C)ccc1OC	17%
C=CCc1cc(OCCC)ccc1OC	17%
C=CCc1cc(OCCCC)ccc1OC	17%
C=CCc1cc(OC)ccc1OC	17%
C=CCc1cc(OCC)ccc1OC	17%
C=CCc1cccc(OCCCC)c1OCC	27%
C=CCc1cccc(OCCC(C)C)c1OCC	27%
C=CCc1cccc(OCCC)c1OCC	27%
C=CCc1cccc(OC)c1OCC	27%
C=CCc1cccc(OCC)c1OCC	27%

SMILES	mortality
C=CCc1cccc(OCCC)c1OC	17%
C=CCc1cccc(OCC)c1OC	17%
C=CCc1cccc(OC)c1OC	17%
C=CCc1cccc(OCCC(C)C)c1OC	17%
C=CCc1cccc(OCCCC)c1OC	17%
C=CCOc1ccccc1OCCCC [1-allyloxy-2-butoxybenzene]	19%
C=CCOc1ccccc1OCCC [1-allyloxy-2-propoxybenzene]	10%
C=CCOc1ccc(OC)cc1 [1-allyloxy-4-methoxybenzene]	6%
COc1cccc(OCCC(C)C)c1 [1-isopentyloxy-3-methoxybenzene]	30%
CCCCOc1ccccc1OCCC [1-propoxy-2-butoxybenzene]	19%
CCCOc1cccc(OCCC(C)C)c1 [3-PROPOXY-1-ISOPENTOXYBENZENE]	10%
CCCOc1ccc(OCC)cc1 [4-ETHOXY-1-PROPOXYBENZENE]	17%
C=CCOc1ccc(CC=C)cc1OC [ALLYLEUGENOL]	18%
CCN(CC)C(=O)c1cccc(C)c1 [DIETHYLTOLUAMIDE]	7%
C=CCc1ccc(OCC)c(OC)c1 [ETHYLEUGENOL]	35%
C=CCc1ccc(OCCC(C)C)c(OC)c1 [ISOPENTYLEUGENOL]	28%
C=CCc1ccc(OCCCC)c(OC)c1 [N-BUTYLEUGENOL]	15%
C=CCc1ccc(OCCC)c(OC)c1 [PROPYLEUGENOL]	37%

What follows are compounds tested on Trichoplusia ni (assay: Feeding deterrent activity against freshly molted third-instar larval stage of Trichoplusia ni (cabbage looper) in compound pretreated cabbage leaves after 3 to 5 hr by leaf disk choice bioassay). Conditions: not given.
Type: functional, organism-based
In short: (§1)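 Leaf-disk choice test on greenhouse cabbage (Stonehead) leaves from 5-6-week plants. Freshly molted third-instar T. ni from a diet-reared colony (>50 generations) were starved 4-5 h. One disk had 10 μL test solution painted on each side, the other carrier solvent only. There were 25 larvae per treatment. Run ended at ~50% control disk eaten (3-5 h). Deterrence = (C−T)/(C+T)×100 from consumed areas.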

SMILES	DC50
C=CCc1cc(OCCC(C)C)ccc1OCCC(C)C	15 microg/cm2
C=CCc1cc(OCCC)ccc1OCCC(C)C	15 microg/cm2
C=CCc1cc(OCCCC)ccc1OCCC(C)C	15 microg/cm2
C=CCc1cc(OCC)ccc1OCCC(C)C	15 microg/cm2
C=CCc1cc(OC)ccc1OCCC(C)C	15 microg/cm2
C=CCc1cc(OCCCC)ccc1OCCC	33 microg/cm2
C=CCc1cc(OCCC(C)C)ccc1OCCC	33 microg/cm2
C=CCc1cc(OCCC)ccc1OCCC	33 microg/cm2
C=CCc1cc(OCC)ccc1OCCC	33 microg/cm2
C=CCc1cc(OCCC(C)C)ccc1OC	19 microg/cm2
C=CCc1cc(OCCC)ccc1OC	19 microg/cm2
C=CCc1cc(OCCCC)ccc1OC	19 microg/cm2
C=CCc1cc(OC)ccc1OC	20 microg/cm2
C=CCc1cc(OCC)ccc1OC	19 microg/cm2
C=CCc1cccc(OCCCC)c1OCC	20 microg/cm2
C=CCc1cccc(OCCC(C)C)c1OCC	20 microg/cm2
C=CCc1cccc(OCCC)c1OCC	20 microg/cm2
C=CCc1cccc(OC)c1OCC	20 microg/cm2
C=CCc1cccc(OCC)c1OCC	20 microg/cm2

SMILES	DC50
C=CCc1cccc(OCCC)c1OC	15.5 microg/cm2
C=CCc1cccc(OCC)c1OC	15.5 microg/cm2
C=CCc1cccc(OC)c1OC	15.5 microg/cm2
C=CCc1cccc(OCCC(C)C)c1OC	15.5 microg/cm2
C=CCc1cccc(OCCCC)c1OC	15.5 microg/cm2
C=CCOc1ccccc1OCCCC [1-allyloxy-2-butoxybenzene]	17 microg/cm2
C=CCOc1ccccc1OCCC [1-allyloxy-2-propoxybenzene]	12 microg/cm2
C=CCOc1ccc(OC)cc1 [1-allyloxy-4-methoxybenzene]	30 microg/cm2
COc1cccc(OCCC(C)C)c1 [1-isopentyloxy-3-methoxybenzene]	29 microg/cm2
CCCCOc1ccccc1OCCC [1-propoxy-2-butoxybenzene]	21 microg/cm2
CCCOc1cccc(OCCC(C)C)c1 [3-PROPOXY-1-ISOPENTOXYBENZENE]	17 microg/cm2
CCCOc1ccc(OCC)cc1 [4-ETHOXY-1-PROPOXYBENZENE]	33.3 microg/cm2
C=CCOc1ccc(CC=C)cc1OC [ALLYLEUGENOL]	15 microg/cm2
CCN(CC)C(=O)c1cccc(C)c1 [DIETHYLTOLUAMIDE]	47 microg/cm2
C=CCc1ccc(OCC)c(OC)c1 [ETHYLEUGENOL]	50 microg/cm2
C=CCc1ccc(OCCC(C)C)c(OC)c1 [ISOPENTYLEUGENOL]	25 microg/cm2
C=CCc1ccc(OCCCC)c(OC)c1 [N-BUTYLEUGENOL]	12 microg/cm2
C=CCc1ccc(OCCC)c(OC)c1 [PROPYLEUGENOL]	19 microg/cm2

These compounds were tested on Trichoplusia ni (assay: Feeding deterrent activity against freshly molted third-instar larval stage of Trichoplusia ni (cabbage looper) in compound pretreated cabbage leaves at 50 ug/cm2 after 3 to 5 hr by leaf disk choice bioassay). Conditions: not given.
Type: functional
In short: as §1

SMILES	Activity
C=CCc1cc(OCCC(C)C)ccc1OCCC(C)C	83%
C=CCc1cc(OCCC)ccc1OCCC(C)C	83%
C=CCc1cc(OCCCC)ccc1OCCC(C)C	83%
C=CCc1cc(OCC)ccc1OCCC(C)C	83%
C=CCc1cc(OC)ccc1OCCC(C)C	83%
C=CCc1cc(OCCCC)ccc1OCCC	65%
C=CCc1cc(OCCC(C)C)ccc1OCCC	65%
C=CCc1cc(OCCC)ccc1OCCC	65%
C=CCc1cc(OCC)ccc1OCCC	65%
C=CCc1cc(OCCC(C)C)ccc1OC	68%
C=CCc1cc(OCCC)ccc1OC	68%
C=CCc1cc(OCCCC)ccc1OC	68%
C=CCc1cc(OC)ccc1OC	80%
C=CCc1cc(OCC)ccc1OC	68%
C=CCc1cccc(OCCCC)c1OCC	100%
C=CCc1cccc(OCCC(C)C)c1OCC	100%
C=CCc1cccc(OCCC)c1OCC	100%
C=CCc1cccc(OC)c1OCC	100%
C=CCc1cccc(OCC)c1OCC	100%

SMILES	Activity
C=CCc1cccc(OCCC)c1OC	100%
C=CCc1cccc(OCC)c1OC	100%
C=CCc1cccc(OC)c1OC	100%
C=CCc1cccc(OCCC(C)C)c1OC	100%
C=CCc1cccc(OCCCC)c1OC	100%
C=CCOc1ccccc1OCCCC [1-allyloxy-2-butoxybenzene]	92%
C=CCOc1ccccc1OCCC [1-allyloxy-2-propoxybenzene]	96%
C=CCOc1ccc(OC)cc1 [1-allyloxy-4-methoxybenzene]	62%
COc1cccc(OCCC(C)C)c1 [1-isopentyloxy-3-methoxybenzene]	89%
CCCCOc1ccccc1OCCC [1-propoxy-2-butoxybenzene]	98%
CCCOc1cccc(OCCC(C)C)c1 [3-PROPOXY-1-ISOPENTOXYBENZENE]	97%
CCCOc1ccc(OCC)cc1 [4-ETHOXY-1-PROPOXYBENZENE]	100%
C=CCOc1ccc(CC=C)cc1OC [ALLYLEUGENOL]	86%
CCN(CC)C(=O)c1cccc(C)c1 [DIETHYLTOLUAMIDE]	60%
C=CCc1ccc(OCC)c(OC)c1 [ETHYLEUGENOL]	51%
C=CCc1ccc(OCCC(C)C)c(OC)c1 [ISOPENTYLEUGENOL]	86%
C=CCc1ccc(OCCCC)c(OC)c1 [N-BUTYLEUGENOL]	92%
C=CCc1ccc(OCCC)c(OC)c1 [PROPYLEUGENOL]	84%
